Assay results taken from ChEMBL document CHEMBL1135836, “Cyclodextrin-derived host molecules as reversal agents for the neuromuscular blocker rocuronium bromide: synthesis and structure-activity relationships” (J Med Chem, 2002).

Tests used:
Type in all cases: functional
Mus musculus [1] = species: Mus musculus; assay: In vitro reversal activity versus ~90% block by rocuronium in isolated mouse hemidiaphragm, expressed as % of maximum reversal at 216 uM conc.
Mus musculus [2] = species: Mus musculus; assay: In vitro reversal activity versus ~90% block by rocuronium in isolated mouse hemidiaphragm, expressed as effective conc.
Cavia porcellus [3] = assay: In vivo reversal activity versus ~90% block by rocuronium in guinea pig, expressed as % of maximum reversal at 12 umol/kg conc.
How it was run: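 Male Dunkin-Hartley guinea pigs (600-900 g) anaesthetized ip with pentobarbitone 10 mg/kg plus urethane 1000 mg/kg, tracheotomized and artificially ventilated. Continuous iv rocuronium bromide infusion (~10 nmol kg-1 min-1) raised until steady-state twitch block of 85-90%. Increasing single iv doses of reversal agent given by a separate catheter. Max reversal is peak twitch recovery versus preblock height at highest dose tested; means ± SEM, n ≥ 2 or single experiment.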

Cavia porcellus [4] = assay: In vivo reversal activity versus ~90% block by rocuronium in guinea pig
How it was run: (§1)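 Male Dunkin-Hartley guinea pigs (600-900 g), anaesthetized ip with pentobarbitone 10 mg/kg plus urethane 1000 mg/kg, tracheotomized and ventilated. Continuous iv rocuronium infusion (~10 nmol kg-1 min-1) was raised to a steady 85-90% block. Increasing iv doses of agent were given cumulatively. ED50 = 50% recovery versus preblock twitch, by regression. Mean ± SEM of at least two experiments, or one.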

Mus musculus [5] = species: Mus musculus; assay: In vitro reversal activity versus ~90% block by rocuronium in isolated mouse hemidiaphragm, expressed as % of maximum reversal at 144 uM conc.
Cavia porcellus [6] = assay: In vivo reversal activity versus ~90% block by rocuronium in guinea pig, expressed as % of maximum reversal at 10 umol/kg conc.; how it was run: as §1
Mus musculus [7] = species: Mus musculus; assay: In vitro reversal activity versus ~90% block by rocuronium in isolated mouse hemidiaphragm, expressed as % of maximum reversal at 18 uM conc.

| EC50 (Mus musculus [2]) [µM] | SMILES | Max reversal (Mus musculus [1]) [%] | Max reversal (Cavia porcellus [3]) [%] | ED50 (Cavia porcellus [4]) [µmol/kg] | Max reversal (Mus musculus [5]) [%] | Max reversal (Cavia porcellus [6]) [%] | Max reversal (Mus musculus [7]) [%] |
| --- | --- | --- | --- | --- | --- | --- | --- |
| 227 | O=C([O-])c1ccccc1SCC1O[C@@H]2O[C@@H]3C(CSc4ccccc4C(=O)[O-])O[C@H](O[C@@H]4C(CSc5ccccc5C(=O)[O-])O[C@H](O[C@@H]5C(CSc6ccccc6C(=O)[O-])O[C@H](O[C@@H]6C(CSc7ccccc7C(=O)[O-])O[C@H](O[C@@H]7C(CSc8ccccc8C(=O)[O-])O[C@H](O[C@@H]8C(CSc9ccccc9C(=O)[O-])O[C@H](O[C@@H]9C(CSc%10ccccc%10C(=O)[O-])O[C@H](O[C@H]1C(O)C2O)C(O)C9O)C(O)C8O)C(O)C7O)C(O)C6O)C(O)C5O)C(O)C4O)C(O)C3O.[Na+].[Na+].[Na+].[Na+].[Na+].[Na+].[Na+].[Na+] (stereo not given in full) | 42.3 |  |  |  |  |  |
| 17.2 | O=C([O-])CCSCC1O[C@@H]2O[C@@H]3C(CO)O[C@H](O[C@@H]4C(CO)O[C@H](O[C@@H]5C(CO)O[C@H](O[C@@H]6C(CO)O[C@H](O[C@@H]7C(CO)O[C@H](O[C@@H]8C(CO)O[C@H](O[C@@H]9C(CO)O[C@H](O[C@H]1C(O)C2O)C(O)C9O)C(O)C8O)C(O)C7O)C(O)C6O)C(O)C5O)C(O)C4O)C(O)C3O.[Na+] (stereo not given in full) |  | 100.6 | 1.3 | 94.5 |  |  |
| 33.9 | C[C@H](CSCC1O[C@@H]2O[C@@H]3C(CSC[C@H](C)C(=O)N4CCCC4C(=O)[O-])O[C@H](O[C@@H]4C(CSC[C@@H](C)C(=O)N5CCCC5C(=O)[O-])O[C@H](O[C@@H]5C(CSC[C@@H](C)C(=O)N6CCCC6C(=O)[O-])O[C@H](O[C@@H]6C(CSC[C@H](C)C(=O)N7CCCC7C(=O)[O-])O[C@H](O[C@@H]7C(CSC[C@@H](C)C(=O)N8CCCC8C(=O)[O-])O[C@H](O[C@@H]8C(CSC[C@H](C)C(=O)N9CCCC9C(=O)[O-])O[C@H](O[C@@H]9C(CSC[C@@H](C)C(=O)N%10CCCC%10C(=O)[O-])O[C@H](O[C@H]1C(O)C2O)C(O)C9O)C(O)C8O)C(O)C7O)C(O)C6O)C(O)C5O)C(O)C4O)C(O)C3O)C(=O)N1CCCC1C(=O)[O-].[Na+].[Na+].[Na+].[Na+].[Na+].[Na+].[Na+].[Na+] (stereo not given in full) |  |  | 1.49 |  | 103.6 | 35.7 |
